# Data from ChEMBL document CHEMBL1275496, “In vivo pharmacodynamic target investigation for micafungin against Candida albicans and C. glabrata in a neutropenic murine candidiasis model” (Antimicrob Agents Chemother, 2008).
# *1 amine or outer side, *2 acyl side, *3 side chain or, on linkers, in order; H or OH if unused. Where a SMILES comes first, the peptide text is derived from it. Bridges are numbered along the chain shown (N, C = ends). [ ]: non-standard residue; d: D form. The star is where a group is joined. hTyr(3S-OH,4S-OH,3'-OSO3H) = N[C@H](C(=O)O)[C@H](O)[C@@H](O)c1ccc(O)c(OS(=O)(=O)O)c1; Orn(4R-OH,5R-OH) = O=C([C@H](C[C@@H](O)[C@@H](O)N[*:3])N[*:1])[*:2]; Pro(3S-OH,4S-Me) = C[C@H]1CN[C@H](C(=O)O)[C@H]1O; X1 = CCCCCOc1ccc(-c2cc(-c3ccc(C(=O)*)cc3)no2)cc1; Gln(3R-OH) = NC(=O)C[C@@H](O)[C@H](N)C(=O)O; Hyp = O=C(O)[C@@H]1C[C@@H](O)CN1
# What was measured:
# Nakaseomyces glabratus [1] = assay: Antifungal activity against Candida glabrata isolate 5592 infected in ICR/Swiss neutropenic mouse assessed as dose required for 1-log kill after 24 hrs; assay type: functional
# Procedure, shortened: (§1)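 Neutropenic mice (cyclophosphamide sc 150 mg/kg day −4, 100 mg/kg day −1 and +2) infected iv by tail vein 2 h before therapy. Micafungin given ip every 24 h for 4 days at six fourfold-spaced dose levels, 0.078–80 mg/kg/24 h, 3 mice per group. Kidney CFU read at 96 h. Hill-model fit; dose giving 1 log10 below start-of-therapy burden.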
# [2] = Ratio of AUC in ICR/Swiss neutropenic mouse at static dose of 1.98 mg/kg, ip after 24 hrs to MIC for Candida albicans isolate 580; assay type: functional; details: route intraperitoneal
# [3] = Ratio of AUC in ICR/Swiss neutropenic mouse at static dose of 0.06 mg/kg, ip after 24 hrs to MIC for Candida glabrata isolate 32930; assay type: functional; details: route intraperitoneal
# [4] = Ratio of fAUC in ICR/Swiss neutropenic mouse at static dose of 2.53 mg/kg, ip after 24 hrs to MIC for Candida albicans isolate 98-17; assay type: functional; details: route intraperitoneal
# [5] = Ratio of fAUC in ICR/Swiss neutropenic mouse at static dose of 2.4 mg/kg, ip after 24 hrs to MIC for Candida glabrata isolate 35315; assay type: functional; details: route intraperitoneal
# [6] = Ratio of fAUC in ICR/Swiss neutropenic mouse at static dose of 2.18 mg/kg, ip after 24 hrs to MIC for Candida glabrata isolate 34341; assay type: functional; details: route intraperitoneal
# [7] = Ratio of fAUC in ICR/Swiss neutropenic mouse at static dose of 0.06 mg/kg, ip after 24 hrs to MIC for Candida glabrata isolate 32930; assay type: functional; details: route intraperitoneal
# [8] = Ratio of fAUC in ICR/Swiss neutropenic mouse at static dose of 0.41 mg/kg, ip after 24 hrs to MIC for Candida glabrata isolate 33609; assay type: functional; details: route intraperitoneal
# [9] = Ratio of fAUC in ICR/Swiss neutropenic mouse at static dose of 0.90 mg/kg, ip after 24 hrs to MIC for Candida glabrata isolate 5376; assay type: functional; details: dose 0.9 mg/kg; route intraperitoneal
# [10] = Ratio of fAUC in ICR/Swiss neutropenic mouse at static dose of 3.76 mg/kg, ip after 24 hrs to MIC for Candida glabrata isolate 570; assay type: functional; details: route intraperitoneal
# [11] = Ratio of fAUC in ICR/Swiss neutropenic mouse at static dose of 3.88 mg/kg, ip after 24 hrs to MIC for Candida glabrata isolate 33616; assay type: functional; details: route intraperitoneal
# [12] = Ratio of AUC in ICR/Swiss neutropenic mouse at 1-Log kill dose of 1.40 mg/kg, ip after 24 hrs to MIC for Candida glabrata isolate 33609; assay type: functional; details: dose 1.4 mg/kg; route intraperitoneal
# [13] = Ratio of AUC in ICR/Swiss neutropenic mouse at 1-Log kill dose of 2.0 mg/kg, ip after 24 hrs to MIC for Candida glabrata isolate 5376; assay type: functional; details: route intraperitoneal
# [14] = Ratio of AUC in ICR/Swiss neutropenic mouse at 1-Log kill dose of 6.70 mg/kg, ip after 24 hrs to MIC for Candida glabrata isolate 570; assay type: functional; details: dose 6.7 mg/kg; route intraperitoneal
# [15] = Ratio of fAUC in ICR/Swiss neutropenic mouse at 1-Log kill dose of 4.60 mg/kg, ip after 24 hrs to MIC for Candida albicans isolate 98-17; assay type: functional; details: dose 4.6 mg/kg; route intraperitoneal
# [16] = Ratio of fAUC in ICR/Swiss neutropenic mouse at 1-Log kill dose of 4.08 mg/kg, ip after 24 hrs to MIC for Candida albicans isolate K1; assay type: functional; details: route intraperitoneal
# Candida albicans [17] = assay: Antifungal activity against Candida albicans; assay type: functional
# Procedure, shortened: (§2)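 Broth microdilution MIC per CLSI M27-A2. Two endpoints were read against the drug-free control well: partial inhibition (M1, CLSI recommended) and complete inhibition (M2). Tests were run in duplicate on four separate occasions, and the value is the mean.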
# Candida albicans [18] = assay: Antifungal activity against Candida albicans isolate 98-210 by CLSI method; assay type: functional; procedure, shortened: as §2
# Nakaseomyces glabratus [19] = assay: Antifungal activity against Candida glabrata isolate 35315 by CLSI method; assay type: functional
# Procedure, shortened: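 Broth microdilution per CLSI M27-A2. The MIC was read at partial inhibition (M1) and at complete inhibition (M2) against the drug-free control. Done in duplicate on four separate occasions and reported as the mean.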
# [20] = Half life in Candida infected ICR/Swiss neutropenic mouse at 80 mg/kg, ip; assay type: ADME, organism-based; parameters: dose 80 mg/kg, route intraperitoneal; details: in vivo
# Procedure, shortened: (§3)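 Single intraperitoneal micafungin doses (80, 20, 5 mg/kg in 0.2 ml, 0.15 M NaCl) given to infected neutropenic mice. Serum was taken from 3 mice per time point at 1, 2, 4, 6, 8, 12, 24 and 48 h. Drug was measured by microbiologic assay with C. albicans K1 (LLOQ 0.12 μg/ml). Noncompartmental analysis; half-life by nonlinear least squares; AUC by trapezoidal rule.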
# [21] = Half life in Candida infected ICR/Swiss neutropenic mouse at 20 mg/kg, ip; assay type: ADME, organism-based; parameters: dose 20 mg/kg, route intraperitoneal; details: in vivo; procedure, shortened: as §3
# [22] = Half life in Candida infected ICR/Swiss neutropenic mouse at 5 mg/kg, ip; assay type: ADME, organism-based; parameters: dose 5 mg/kg, route intraperitoneal; details: in vivo; procedure, shortened: as §3
# Candida albicans [23] = assay: Fungistatic activity against Candida albicans isolate 98-210 infected in ICR/Swiss neutropenic mouse after 24 hrs; assay type: functional
# Procedure, shortened: (§4)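 Neutropenic female ICR/Swiss mice received cyclophosphamide sc at 150 mg/kg on day −4, 100 mg/kg on day −1 and 100 mg/kg on day +2. Mice were infected iv via the tail vein, and ip micafungin in 0.15 M NaCl started 2 h later. Six dose levels from 0.078 to 80 mg/kg/24 h were given q24h for 4 days, 3 mice per dose. Kidney CFU were counted at 96 h. The static dose was derived from a sigmoid Emax (Hill) fit.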
# Candida albicans [24] = assay: Fungistatic activity against Candida albicans isolate K1 infected in ICR/Swiss neutropenic mouse after 24 hrs; assay type: functional; procedure, shortened: as §4
# Nakaseomyces glabratus [25] = assay: Fungistatic activity against Candida glabrata isolate 35315 infected in ICR/Swiss neutropenic mouse after 24 hrs; assay type: functional; procedure, shortened: as §4
# Nakaseomyces glabratus [26] = assay: Fungistatic activity against Candida glabrata isolate 33609 infected in ICR/Swiss neutropenic mouse after 24 hrs; assay type: functional; procedure, shortened: as §4
# Nakaseomyces glabratus [27] = assay: Fungistatic activity against Candida glabrata isolate 5592 infected in ICR/Swiss neutropenic mouse after 24 hrs; assay type: functional; procedure, shortened: as §4
# Nakaseomyces glabratus [28] = assay: Fungistatic activity against Candida glabrata isolate 570 infected in ICR/Swiss neutropenic mouse after 24 hrs; assay type: functional; procedure, shortened: as §4
# Candida albicans [29] = assay: Antifungal activity against Candida albicans isolate 98-17 infected in ICR/Swiss neutropenic mouse assessed as dose required for 1-log kill after 24 hrs; assay type: functional; procedure, shortened: as §1
# Candida albicans [30] = assay: Antifungal activity against Candida albicans isolate 98-210 infected in ICR/Swiss neutropenic mouse assessed as dose required for 1-log kill after 24 hrs; assay type: functional; procedure, shortened: as §1
# Candida albicans [31] = assay: Antifungal activity against Candida albicans isolate K1 infected in ICR/Swiss neutropenic mouse assessed as dose required for 1-log kill after 24 hrs; assay type: functional; procedure, shortened: as §1
# Nakaseomyces glabratus [32] = assay: Antifungal activity against Candida glabrata isolate 35315 infected in ICR/Swiss neutropenic mouse assessed as dose required for 1-log kill after 24 hrs; assay type: functional; procedure, shortened: as §1
# Nakaseomyces glabratus [33] = assay: Antifungal activity against Candida glabrata isolate 37661 infected in ICR/Swiss neutropenic mouse assessed as dose required for 1-log kill after 24 hrs; assay type: functional; procedure, shortened: as §1
smiles,measurement,setting,value
"CCCCCOc1ccc(-c2cc(-c3ccc(C(=O)N[C@H]4C[C@@H](O)[C@@H](O)NC(=O)[C@@H]5[C@@H](O)[C@@H](C)CN5C(=O)[C@H]([C@H](O)CC(N)=O)NC(=O)[C@H]([C@H](O)[C@@H](O)c5ccc(O)c(OS(=O)(=O)O)c5)NC(=O)[C@@H]5C[C@@H](O)CN5C(=O)[C@H]([C@@H](C)O)NC4=O)cc3)no2)cc1 [MICAFUNGIN] (X1-[Orn(4R-OH,5R-OH)]T[Hyp][hTyr(3S-OH,4S-OH,3'-OSO3H)][Gln(3R-OH)][Pro(3S-OH,4S-Me)]; lactam 1-C)",Activity,Nakaseomyces glabratus [1],5.46 mg/kg
same,RatioAUC/MIC,[2],7857
same,RatioAUC/MIC,[3],236
same,fAUC/MIC,[4],5.9
same,fAUC/MIC,[5],2.8
same,fAUC/MIC,[6],2.51
same,fAUC/MIC,[7],0.5
same,fAUC/MIC,[8],1.9
same,fAUC/MIC,[9],8.9
same,fAUC/MIC,[10],17.3
same,fAUC/MIC,[11],1.1
same,RatioAUC/MIC,[12],2600
same,RatioAUC/MIC,[13],7886
same,RatioAUC/MIC,[14],12066
same,fAUC/MIC,[15],10.6
same,fAUC/MIC,[16],18.8
same,MIC50,Candida albicans [17],0.015 µg/mL
same,MIC90,Candida albicans [17],0.03 µg/mL
same,MIC,Candida albicans [18],0.03 µg/mL
same,MIC50,Candida albicans [18],0.016 µg/mL
same,MIC,Nakaseomyces glabratus [19],0.12 µg/mL
same,MIC50,Nakaseomyces glabratus [19],0.06 µg/mL
same,half-life,[20],16 h
same,half-life,[21],13 h
same,half-life,[22],7.5 h
same,Activity,Candida albicans [23],2.84 mg/kg
same,Activity,Candida albicans [24],2.84 mg/kg
same,Activity,Nakaseomyces glabratus [25],2.4 mg/kg
same,Activity,Nakaseomyces glabratus [26],0.41 mg/kg
same,Activity,Nakaseomyces glabratus [27],1.8 mg/kg
same,Activity,Nakaseomyces glabratus [28],3.76 mg/kg
same,Activity,Candida albicans [29],4.6 mg/kg
same,Activity,Candida albicans [30],10.4 mg/kg
same,Activity,Candida albicans [31],4.08 mg/kg
same,Activity,Nakaseomyces glabratus [32],3.77 mg/kg
same,Activity,Nakaseomyces glabratus [33],20.6 mg/kg
